Test results: ChEMBL document CHEMBL1221179, “An shRNA barcode screen provides insight into cancer cell vulnerability to MDM2 inhibitors” (2006)
Active and inactive are the calls of the source. The calls are words filed in the database; no cut-off is given here.

Key:
[1] = tested on: MCF7; test: Induction of cell cycle arrest in human MCF7 cells transfected hnRNPK-targeting iRNA-based shRNA at 4 uM after 14 days by BrdU incorporation assay; format: functional
[2] = tested on: MCF7; test: Induction of p53 expression in human MCF7 cells transfected with 53BP1-targeting iRNA-based shRNA by Western blot analysis; format: functional, cell-based
Summary of the method: (§1)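 MCF-7 expressing GFP control shRNA or either of two 53BP1 shRNAs; lysates immunoblotted for 53BP1, p53 (DO-1), p21 (C19) and MDM2 (2A10, SMP14) after SDS-PAGE transfer to nitrocellulose.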

[3] = tested on: MCF7; test: Antiproliferative activity against human MCF7 cells assessed as appearance of flattened phenotype at 4 uM after 14 days by coomassie staining; format: functional, cell-based
Summary of the method: (§2)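 Retrovirally transduced shRNA (GFP control, p53, or two independent 53BP1 hairpins in pRETROSUPER); cells grown in DMEM with 10% fetal calf serum at 37 °C, 5% CO2; left untreated or given 4 µM nutlin-3 for 14 days; cell density shown by Coomassie staining, morphology inspected.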

[4] = tested on: MCF7; test: Induction of p53 expression in human MCF7 cells by Western blot analysis; format: functional, cell-based; summary of the method: as §1
[5] = tested on: MCF7; test: Induction of cell cycle arrest in human MCF7 cells transfected with p53-targeting iRNA-based shRNA at 4 uM after 14 days by BrdU incorporation assay; format: functional
[6] = tested on: MCF7; test: Antiproliferative activity against human MCF7 cells transfected with 53BP1-targeting iRNA-based shRNA assessed as effect on cellular morphology at 4 uM after 14 days by coomassie staining; format: functional, cell-based; summary of the method: as §2
[7] = tested on: MCF7; test: Induction of p53 expression in human MCF7 cells assessed as increase in p21CIP1 level after 18 hrs by Western blot method in presence of 2.5 mM caffeine; format: functional, cell-based
Summary of the method: (§3)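 MCF-7 pretreated 12 h with 2.5 mM caffeine (or not), then exposed to increasing nutlin-3 concentrations for 18 h; lysates run on SDS-PAGE, blotted to nitrocellulose and probed for p53 (DO-1) and p21 (C19).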

[8] = tested on: MCF7; test: Antiproliferative activity against human MCF7 cells at 4 uM after 14 days by coomassie staining; format: functional, cell-based; summary of the method: as §2
[9] = tested on: MCF7; test: Induction of apoptosis in human MCF7 cells co-transfected with 53BP1-targeting iRNA-based shRNA at 4 uM after 14 days by BrdU incorporation assay; format: functional, cell-based
[10] = tested on: MCF7; test: Induction of cell cycle arrest in human MCF7 cells p53-targeting iRNA-based shRNA assessed as accumulation at S phase at 4 uM after 48 hrs by BrdU incorporation assay; format: functional
Summary of the method: (§4)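 MCF-7 carrying shRNA against GFP (control), p53 or 53BP1, untreated or given 4 µM nutlin-3 for 48 h; 10 µM BrdU pulse 30 min before harvest; ethanol fixation, HCl-Triton permeabilization, borate neutralization; anti-BrdU plus FITC secondary, propidium iodide with RNase; 10,000 cells per sample by flow cytometry; S-phase percentage = BrdU-positive fraction.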

[11] = tested on: MCF7; test: Induction of cell cycle arrest in human MCF7 cells 53BP1-targeting iRNA-based shRNA assessed as accumulation at S phase at 4 uM after 48 hrs by BrdU incorporation assay; format: functional; summary of the method: as §4
[12] = tested on: MCF7; test: Induction of CDKN1A gene expression in human MCF7 cells transfected with 53BP1-targeting iRNA-based shRNA by Western blot analysis; format: functional, cell-based; summary of the method: as §1
[13] = tested on: BJ; test: Induction of p21CIP1 expression in irradiated human BJ cells at 3 uM by Western blot analysis; format: functional, cell-based
Summary of the method: (§5)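 Normal BJ fibroblasts, with or without 2 Gy irradiation, treated with increasing nutlin-3 concentrations; SDS-PAGE and nitrocellulose immunoblot for p53 stabilization and p21 induction.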

[14] = tested on: MCF7; test: Induction of cell cycle arrest in human MCF7 cells transfected with 53BP1-targeting iRNA-based shRNA at 4 uM after 48 hrs by BrdU incorporation assay
[15] = tested on: MCF7; test: Induction of apoptosis in human MCF7 cells transfected with p53-targeting iRNA-based shRNA at 4 uM after 14 days by BrdU incorporation assay; format: functional, cell-based
[16] = tested on: BJ; test: Induction of p21 expression in irradiated human BJ cells at 3 uM by Western blot analysis; format: functional, cell-based; summary of the method: as §5
[17] = tested on: MCF7; test: Antiproliferative activity against human MCF7 cells transfected with p53-targeting iRNA-based shRNA assessed as effect on cellular morphology at 4 uM after 14 days by coomassie staining; format: functional, cell-based; summary of the method: as §2
[18] = tested on: MCF7; test: Induction of p53 accumulation in human MCF7 cells after 18 hrs by Western blot analysis in presence of 2.5 mM caffeine; format: functional, cell-based; summary of the method: as §3
[19] = tested on: A549; test: Antiproliferative activity against human A549 cells transfected with 53BP1-targeting iRNA-based shRNA assessed as effect on cellular morphology at 4 uM after 14 days by coomassie staining; format: functional, cell-based; summary of the method: as §2

**Q.** How did the Activity [1] turn out when COc1ccc(C2=N[C@@H](c3ccc(Cl)cc3)[C@@H](c3ccc(Cl)cc3)N2C(=O)N2CCNC(=O)C2)c(OC(C)C)c1 [NUTLIN-3] was run?
**A.** Active

**Q.** What about the Activity [2] of the same molecule?
**A.** Active

**Q.** What about the Activity [3] of the same molecule?
**A.** Active

**Q.** What about the Activity [4] of the same molecule?
**A.** Active

**Q.** What about the Activity [5] of the same molecule?
**A.** Active

**Q.** What about the Activity [6] of the same molecule?
**A.** inactive

**Q.** And the Activity [7]?
**A.** inactive

**Q.** What about the Activity [8] of the same molecule?
**A.** Active

**Q.** And the Activity [9]?
**A.** inactive

**Q.** What about the Activity [10] of the same molecule?
**A.** 29%

**Q.** And the Activity [11]?
**A.** 17%

**Q.** What about the Activity [12] of the same molecule?
**A.** inactive

**Q.** And the Activity [13]?
**A.** Active

**Q.** And the Activity [14]?
**A.** Active

**Q.** And the Activity [15]?
**A.** inactive

**Q.** And the Activity [16]?
**A.** Active

**Q.** What about the Activity [17] of the same molecule?
**A.** inactive

**Q.** What about the Activity [18] of the same molecule?
**A.** Active

**Q.** What about the Activity [19] of the same molecule?
**A.** inactive
